Measured values gathered from unrelated publications.
Protocols differ between the studies behind these lines.
Target: Tyrosine-protein kinase Blk (BLK, Homo sapiens, UniProt P51451)

For `CO[C@@H]1[C@H](N(C)C(=O)c2ccccc2)C[C@H]2O[C@]1(C)n1c3ccccc3c3c4c(c5c6ccccc6n2c5c31)C(=O)NC4`, the inhibition was 79% (enzyme activity, inhibitor; 1 µM).
For `COc1ccc2oc(-c3ccc4nc(N)oc4c3)c/c(=N\c3ccccc3NC(=O)CCN)c2c1`, the remaining binding was 92% (binding; 1 µM).
With `CC#CC(=O)N1CCC[C@H]1c1nc(-c2ccc(C(=O)Nc3ccccn3)cc2)c2c(N)nccn12` the inhibition was 47% (enzyme activity, inhibitor; 1 µM).
With `CC(C)S(=O)(=O)c1ccc2nccc(Nc3ccc4sc(C5CCCC5)nc4c3)c2c1` the activity vs control was 80% (enzyme activity, inhibitor; 1 µM).
`C[C@H]1CC[C@H](n2c3cnccc3c3cnc(Nc4ccc5c(n4)CCN(C(=O)CO)C5)nc32)CC1` has a remaining binding of 53% (cell-free assay, competition with immobilised ligand; 1 µM).
For `CCCCC(=O)Nc1ccc(-c2ccc3ncn(CCC)c(=O)c3c2)cn1`, the remaining binding was 83% (binding, competition with immobilised ligand; 0.5 µM).
The remaining binding of `Cc1ccc(NC(=O)c2ccnc(C(F)(F)F)c2)cc1-c1cc(OCCO)nc(N2CCOCC2)c1` is reported as 100% (binding, competition with immobilised ligand; 1 µM).
`C1=C/COCc2cc(ccc2OCCN2CCCC2)Nc2nccc(n2)-c2cccc(c2)COC/1` gave a remaining binding of 97% (binding; 0.1 µM).
